ChEMBL document CHEMBL1152813, “Synthesis of puromycin derivatives with backbone-elongated substrates and associated translation inhibitory activities” (Bioorg Med Chem, 2009)

What was measured:
[1] = Solubility in water; assay type: physicochemical; details: buffer
[2] = system: Escherichia coli; assay: Inhibition of firefly luciferase mRNA translation in Escherichia coli after 1 hr relative to control; assay type: functional
Procedure, shortened: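 Reconstituted E. coli translation system translating firefly luciferase mRNA with CCPmn derivatives at 2.5–30 µM (2.5–120 µM for some), 1 h incubation. Luciferase activity (c.p.s.) read by luminescence counter; translation efficiency (%) set against a serial-dilution calibration of control luciferase translated without CCPmns; three independent experiments, standard deviations.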

solubility [1] | IC50 [2] [µM] | SMILES
Soluble | – | C[C@H](CN)C(=O)N[C@H]1[C@@H](O)[C@H](n2cnc3c(N(C)C)ncnc32)O[C@@H]1COP(=O)(O)O
Soluble | – | C[C@H](CO)C(=O)N[C@H]1[C@@H](O)[C@H](n2cnc3c(N(C)C)ncnc32)O[C@@H]1COP(=O)(O)O
Soluble | – | CC(=O)N[C@H]1[C@@H](O)[C@H](n2cnc3c(N(C)C)ncnc32)O[C@@H]1COP(=O)(O)O
Soluble | 12 | C[C@H](CO)C(=O)N[C@H]1[C@@H](O)[C@H](n2cnc3c(N(C)C)ncnc32)O[C@@H]1COP(=O)(O)O[C@H]1[C@@H](O)[C@H](n2ccc(N)nc2=O)O[C@@H]1COP(=O)(O)O[C@H]1[C@@H](O)[C@H](n2ccc(N)nc2=O)O[C@@H]1CO
Soluble | 33 | C[C@H](CN)C(=O)N[C@H]1[C@@H](O)[C@H](n2cnc3c(N(C)C)ncnc32)O[C@@H]1COP(=O)(O)O[C@H]1[C@@H](O)[C@H](n2ccc(N)nc2=O)O[C@@H]1COP(=O)(O)O[C@H]1[C@@H](O)[C@H](n2ccc(N)nc2=O)O[C@@H]1CO
Soluble | 66 | CC(=O)N[C@H]1[C@@H](O)[C@H](n2cnc3c(N(C)C)ncnc32)O[C@@H]1COP(=O)(O)O[C@H]1[C@@H](O)[C@H](n2ccc(N)nc2=O)O[C@@H]1COP(=O)(O)O[C@H]1[C@@H](O)[C@H](n2ccc(N)nc2=O)O[C@@H]1CO
Soluble | 5 | COc1ccc(C[C@H](N)C(=O)N[C@H]2[C@@H](O)[C@H](n3cnc4c(N(C)C)ncnc43)O[C@@H]2COP(=O)(O)O[C@H]2[C@@H](O)[C@H](n3ccc(N)nc3=O)O[C@@H]2COP(=O)(O)O[C@H]2[C@@H](O)[C@H](n3ccc(N)nc3=O)O[C@@H]2CO)cc1
Insoluble | – | CN(C)c1ncnc2c1ncn2[C@@H]1O[C@H](CO)[C@@H](NC(=O)CCO)[C@H]1O
